Screens as filed in PubChem BioAssay.
PGC1a acetyl up = compounds raising PGC1a acetylation signal, primary screen, PGC1a modulator project, cell-based, U2OS, AlphaScreen, signal-increasing mode; AID 651723, 2012; 350,000 compounds, 0.21% hits; activation, % at 15.6 µM; overnight;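 active = every replicate reaching activation of at least 50%, whatever the mean replicate activation; inconclusive = replicates that disagree or another doubt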;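 note: hits raise the AlphaScreen acetylation signal above neutral controls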
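Test system: U2OS cells expressing flag-PGC1a plus GCN5; Amount: 7000 U2OS cells per well; Compound: single test concentration per compound; Incubation: compound overnight at 37 °C, each detection step 1 h RT; Signal: AlphaScreen lysate read.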
G6PC hep suppr = suppressors of forskolin-stimulated G6PC mRNA, dose response, PGC-1a acetylation activator project, cell-based, hepatocytes, RT-qPCR, cherry-picked samples; primary mouse hepatocytes; shares compounds with PGC1a acetyl up; G6PC suppression (normalized activity, % of positive control; higher = more suppression), % at 26 µM; 240 tested, under 10 active;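 active = dose curves showing G6PC suppression whose half-maximal dose is at most twice the top valid dose; inconclusive = flat curves with moderate negative activity, or unreliable fits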;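 note: G6PC expression relative to GAPDH housekeeping gene as delta delta Ct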
PCK1 hep suppr = suppression of PCK1 mRNA in primary hepatocytes, dose response, PGC-1a acetylation activator project, cell-based, primary mouse hepatocytes, RT-qPCR, cherry-pick. PCK1 expression decrease, unspecified at 26 µM. forskolin-stimulated. 230 tested, under 10 active. AID 743465, 2014. shares compounds with PGC1a acetyl up;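 active = compounds lowering PCK1 expression whose fitted half-maximal concentration is at most twice the top tested dose; inconclusive = flat fit with moderate opposite-direction effect, or poor fit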;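 note: higher delta delta Ct means lower PCK1 expression so positive values indicate hits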
PGC1a hep suppr = suppression of PGC-1a mRNA in primary hepatocytes, dose response, PGC-1a acetylation activator project, cell-based, primary mouse hepatocytes, RT-qPCR, cherry-pick. shares compounds with PGC1a acetyl up. PGC-1a mRNA qPCR, forskolin; top dose 26 µM. max activity (PGC-1a expression decrease), %. 240 tested, under 10 active;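 active = compound lowering PGC-1a expression with fitted half-maximal concentration at most twice its top tested dose; inconclusive = flat curve with moderate opposite-direction effect, or poor fit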
Large screens that a line does not name were inactive (follow-up assays come after a bar, where shown). Only a sample is shown.

CC(C)CCCCCCCCCCCCC(=O)NCC(=O)NC1C(C)OC(Nc2ncnc3nc[nH]c23)C(O)C1O (stereo not drawn)	none
CCCCn1c(CN(Cc2ccccc2)Cc2ccccc2)nc2c1c(=O)n(C)c(=O)n2C	PGC1a acetyl up inconclusive | G6PC hep suppr inactive | PCK1 hep suppr inactive | PGC1a hep suppr inactive
Cc1cc(Cn2nc(C(=O)NCc3cccc(C(F)(F)F)c3)cc2-c2ccccc2)on1	PGC1a acetyl up 78.0 | G6PC hep suppr inactive | PCK1 hep suppr inconclusive | PGC1a hep suppr inactive
CC(C)CC#Cc1ccc2c(c1)O[C@@H](CN(C)Cc1ccc3c(c1)OCO3)[C@H](C)CN([C@H](C)CO)S2(=O)=O	none
Cc1noc(C)c1NC(=O)N(C)C[C@H]1OCCCC[C@@H](C)Oc2ccc(NC(=O)Cc3ccccc3)cc2C(=O)N([C@@H](C)CO)C[C@@H]1C	none
O=C(C[C@@H]1C[C@@H]2c3cc(NC(=O)C4CCC4)ccc3O[C@@H]2[C@@H](CO)O1)NCc1ccc(-c2ccccc2)cc1	none
Cc1cc(C)c2oc(C(=O)N(Cc3ccccc3)c3ccccn3)cc(=O)c2c1	none
CCOC(=O)N(O)c1ccc(C=Cc2ccccc2)cc1	none
Cn1ncc(C(=O)Nc2ccc(Cl)cc2)c1C(F)(F)F	none
C[C@@H]1CN([C@@H](C)CO)C(=O)c2c(c3ccccc3n2C)-c2ccccc2CO[C@@H]1CN(C)C(=O)Nc1ccc(F)cc1	PGC1a acetyl up inconclusive | G6PC hep suppr inactive | PCK1 hep suppr inactive | PGC1a hep suppr inactive
O=C(Nc1ccccc1)C1=C[C@@H](c2ccc(C(F)(F)F)cc2)C[C@@H](OCc2ccc(CO)cc2)O1	PGC1a acetyl up 63.2 | G6PC hep suppr inactive | PCK1 hep suppr inactive | PGC1a hep suppr inactive
O=C(Cn1ncc(Cl)c(Cl)c1=O)N1CCN(S(=O)(=O)c2ccc3ccccc3c2)CC1	none
COC(=O)/C=C/c1cnc2ccccc2c1	none
Cc1ccc(-c2nc(NC(=O)c3nn(C)cc3[N+](=O)[O-])sc2C)cc1	none
O=C1/C(=C\c2ccc(Cl)c(Cl)c2)CN(C(=O)CCN2CCOCC2)C/C1=C/c1ccc(Cl)c(Cl)c1	none
Cc1ccc(-c2ccc(C3[C@@H]4CN(C(=O)Nc5ccc(C(F)(F)F)cc5)C[C@H]3N4)cc2)cc1 (stereo partly drawn)	none
COC(=O)c1cc2ccsc2n1CC(=O)Nc1cc(Cl)ccc1OC	PGC1a acetyl up 59.4 | G6PC hep suppr inactive | PCK1 hep suppr inactive | PGC1a hep suppr inactive
Cc1cc(C)c(C#N)c(SCC(=O)Nc2nnc(-c3ccccc3)s2)n1	none
O=C(Cc1ccc([N+](=O)[O-])cc1)N/N=C/c1ccc([N+](=O)[O-])o1	PGC1a acetyl up 301.7
CN(C)S(=O)(=O)c1cc(NC(=O)CN2CCc3ccccc32)ccc1Cl	none
N#Cc1ccccc1COC(=O)c1ccc2c(c1)OCCO2	PGC1a acetyl up inconclusive | G6PC hep suppr inactive | PCK1 hep suppr inactive | PGC1a hep suppr inactive
CCCCOP(=O)(c1ccc(N(C)C)cc1)C(O)c1ccc(OC)cc1 (stereo not drawn)	none
CCOCCn1c(CN(Cc2ccccc2)Cc2ccccc2)nc2c1c(=O)n(C)c(=O)n2C	PGC1a acetyl up 56.3 | PCK1 hep suppr inactive | PGC1a hep suppr inactive
O=C(Nc1ccc(F)cc1)N1CC(=O)N2[C@@H](CO)[C@@H](c3ccc(-c4ccccc4)cc3)[C@@H]2C1	none
CCOC(=O)C1(Cc2cccc(Cl)c2)CCCN(C(=O)c2cccnc2)C1 (stereo not drawn)	none
COc1ccc(C(=O)Sc2nncc3ccccc23)cc1	none
CC(=O)c1ccc(N2CCN(C(=O)C(=O)c3c(C)[nH]c4ccccc34)CC2)cc1	PGC1a acetyl up 65.6 | G6PC hep suppr inactive | PCK1 hep suppr inactive | PGC1a hep suppr inactive
CCOCCn1c(CN(Cc2ccccc2)Cc2ccccc2)nc2c1c(=O)[nH]c(=O)n2C	PGC1a acetyl up inconclusive | G6PC hep suppr inactive | PCK1 hep suppr inactive | PGC1a hep suppr inactive
Cc1ccc(S(=O)(=O)N(C)C[C@@H]2Oc3cc(C#Cc4ccncc4)ccc3S(=O)(=O)N([C@H](C)CO)C[C@H]2C)cc1	none
Cc1ccc(C(=O)N2CCN(c3ncccn3)CC2)cc1	none
C[C@@H]1CN([C@H](C)CO)C(=O)c2c(c3ccccc3n2C)-c2ccccc2CO[C@@H]1CN(C)C(=O)Nc1cccc(C(F)(F)F)c1	PGC1a acetyl up 67.9 | G6PC hep suppr inactive | PCK1 hep suppr inactive | PGC1a hep suppr inactive
CN1CCN(c2ccc(CNC(=O)c3ccc(-c4ccnn4C)c4ccoc34)cc2)CC1	PGC1a acetyl up inconclusive | PCK1 hep suppr inconclusive | PGC1a hep suppr inactive
O=C(Cn1nc(C(=O)O)c2ccccc2c1=O)Nc1cccc(Br)c1	none
C[C@@H]1CN([C@@H](C)CO)C(=O)c2cccc(NC(=O)Nc3ccccc3)c2O[C@H]1CN(C)S(=O)(=O)c1cccs1	none
COc1cccc(S(=O)(=O)N(C)C[C@@H]2Oc3cc(C4=CCCC4)ccc3S(=O)(=O)N([C@H](C)CO)C[C@@H]2C)c1	PGC1a acetyl up 58.6
CC(=O)Nc1ccc(Nc2ncnc3c2cnn3-c2ccc(C)cc2C)cc1	PGC1a acetyl up 131.3 | G6PC hep suppr inactive | PGC1a hep suppr inactive
COc1ccc(/C=N/Nc2nc3ccccc3[nH]2)c(OC)c1OC	none
COc1ccc(CCNCc2ccc(-c3ccccc3)cc2)cc1OC	none
O=C(c1ccccc1Cl)N1CCNCC1	none
CCN(C(=O)COC(=O)/C=C/c1cccc(Cl)c1)c1c(N)n(Cc2ccccc2)c(=O)[nH]c1=O	none
C[C@@H]1CN([C@H](C)CO)S(=O)(=O)c2ccc(C3=CCCCC3)cc2O[C@H]1CN(C)Cc1ccccc1	none
CCOC(=O)C1=C[C@@H](C(C)C)N(S(=O)(=O)c2ccc(C)cc2)[C@H]1c1ccc(C(F)(F)F)cc1	PGC1a acetyl up 131.0 | G6PC hep suppr inactive | PCK1 hep suppr inactive | PGC1a hep suppr inactive
COc1ccc(C(C)(O)c2nc(-c3ccc(S(C)(=O)=O)cc3)cs2)cc1 (stereo not drawn)	PGC1a acetyl up inconclusive | G6PC hep suppr inactive | PCK1 hep suppr inactive | PGC1a hep suppr inactive
CO[C@@H](C(=O)N(C)C[C@H]1OCc2ccccc2-c2c(n(C)c3ccccc23)C(=O)N([C@H](C)CO)C[C@H]1C)c1ccccc1	PGC1a acetyl up 72.2 | G6PC hep suppr inactive | PCK1 hep suppr inactive | PGC1a hep suppr inactive
O=C(OCc1ccccc1)N1CCC2CC1c1cc(-c3ccc(F)cc3)ccc12 (stereo not drawn)	none
O=C(Cn1ncc(Cl)c(Cl)c1=O)NC(=O)NC1CCCCC1	none
CCN(c1ccccc1)S(=O)(=O)c1ccc(OC)c(NC(=O)Cc2ccc(F)cc2)c1	none
C[C@@H]1CN([C@@H](C)CO)C(=O)c2c(c3ccccc3n2C)-c2ccccc2CO[C@@H]1CN(C)C(=O)Nc1cccc(C(F)(F)F)c1	PGC1a acetyl up 79.3 | G6PC hep suppr inactive | PCK1 hep suppr inactive | PGC1a hep suppr inactive
COc1ccc(OC)c(Nc2ccc(C(=O)O)cc2[N+](=O)[O-])c1	none
O=C1c2ccccc2C(=O)c2c1oc(C(F)(F)F)c2C(=O)c1ccccc1	none
Nc1nnc(SCC(=O)NC2CCCCC2)n1-c1ccccc1	PGC1a acetyl up 62
O=S(=O)(c1ccc(Br)s1)N1CCN(Cc2ccc3c(c2)OCO3)CC1	none
C[C@@H]1CCCCO[C@H](CN(C)C(=O)Cc2ccccc2)[C@H](C)CN([C@@H](C)CO)C(=O)c2cc(N(C)C)ccc2O1	none
CCOC(=O)C1=CC[C@@H](c2ccc(F)cc2)N(S(=O)(=O)c2ccc(C)cc2)[C@H]1c1ccccc1	PGC1a acetyl up 90.1 | PCK1 hep suppr inactive | PGC1a hep suppr inactive
OC(c1cc(-c2ccc(Cl)cc2)nc2ccccc12)C1CCCCN1 (stereo not drawn)	PGC1a acetyl up inconclusive | G6PC hep suppr inactive | PCK1 hep suppr inactive | PGC1a hep suppr inactive
